Measured values taken from ChEMBL document CHEMBL4130635, “2,4-Diaminoquinazolines as Dual Toll-like Receptor (TLR) 7/8 Modulators for the Treatment of Hepatitis B Virus” (J Med Chem, 2018).

Experiments:
[1] = target: T1, Toll-like receptor 7 (Homo sapiens) (UniProt Q9NYK1); assay: Agonist activity at human TLR7 expressed in HEK293 cells assessed as induction of receptor activation incubated for 6 hrs by NF-kappaB-luciferase reporter gene assay; format: cell-based
T1 sequence (whole entry): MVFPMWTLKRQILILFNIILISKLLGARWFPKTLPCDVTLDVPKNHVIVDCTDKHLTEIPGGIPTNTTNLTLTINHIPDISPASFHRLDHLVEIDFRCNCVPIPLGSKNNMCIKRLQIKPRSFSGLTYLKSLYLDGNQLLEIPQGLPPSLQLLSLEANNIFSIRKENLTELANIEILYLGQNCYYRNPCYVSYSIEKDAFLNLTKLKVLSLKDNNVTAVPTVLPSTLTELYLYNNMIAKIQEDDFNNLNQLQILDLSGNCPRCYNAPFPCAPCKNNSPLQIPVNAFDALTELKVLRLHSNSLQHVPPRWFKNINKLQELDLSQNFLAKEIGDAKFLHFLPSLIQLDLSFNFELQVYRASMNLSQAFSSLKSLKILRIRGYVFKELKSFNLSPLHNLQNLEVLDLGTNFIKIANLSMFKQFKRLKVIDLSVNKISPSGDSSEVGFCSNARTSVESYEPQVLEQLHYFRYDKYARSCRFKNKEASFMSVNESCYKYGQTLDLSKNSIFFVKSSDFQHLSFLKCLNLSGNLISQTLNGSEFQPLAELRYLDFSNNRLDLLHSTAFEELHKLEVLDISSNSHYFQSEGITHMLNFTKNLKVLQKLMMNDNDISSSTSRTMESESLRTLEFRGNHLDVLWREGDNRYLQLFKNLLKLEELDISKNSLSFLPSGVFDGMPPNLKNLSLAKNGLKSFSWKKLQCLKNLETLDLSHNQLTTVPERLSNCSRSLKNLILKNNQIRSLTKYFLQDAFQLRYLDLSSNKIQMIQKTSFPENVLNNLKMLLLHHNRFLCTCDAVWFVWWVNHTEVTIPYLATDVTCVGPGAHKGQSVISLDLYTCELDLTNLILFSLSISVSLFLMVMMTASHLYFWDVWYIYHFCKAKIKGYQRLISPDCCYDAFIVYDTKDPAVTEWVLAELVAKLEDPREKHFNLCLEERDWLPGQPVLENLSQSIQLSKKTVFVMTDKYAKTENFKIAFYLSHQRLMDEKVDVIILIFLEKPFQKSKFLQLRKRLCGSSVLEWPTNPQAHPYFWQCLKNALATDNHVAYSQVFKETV
How it was run: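 HEK cell-based assay using a wild-type TLR7 expression vector; a parallel TLR8 vector construct served for selectivity. Results are expressed as lowest effective concentration (LEC), averaged over independent experiments where determined two or more times. A separate HEK 293 cytotoxicity (TOX) assay gave CC50 alongside.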

[2] = Cytotoxicity against HEK293 cells assessed as reduction in cell viability after 6 hrs by ATP lite assay; format: cell-based; settings: human
[3] = target: T2, Toll-like receptor 8 (Homo sapiens) (UniProt Q9NR97); assay: Agonist activity at human TLR8 expressed in HEK293 cells assessed as induction of receptor activation incubated for 6 hrs by NF-kappaB-luciferase reporter gene assay; format: cell-based
T2 sequence (whole entry): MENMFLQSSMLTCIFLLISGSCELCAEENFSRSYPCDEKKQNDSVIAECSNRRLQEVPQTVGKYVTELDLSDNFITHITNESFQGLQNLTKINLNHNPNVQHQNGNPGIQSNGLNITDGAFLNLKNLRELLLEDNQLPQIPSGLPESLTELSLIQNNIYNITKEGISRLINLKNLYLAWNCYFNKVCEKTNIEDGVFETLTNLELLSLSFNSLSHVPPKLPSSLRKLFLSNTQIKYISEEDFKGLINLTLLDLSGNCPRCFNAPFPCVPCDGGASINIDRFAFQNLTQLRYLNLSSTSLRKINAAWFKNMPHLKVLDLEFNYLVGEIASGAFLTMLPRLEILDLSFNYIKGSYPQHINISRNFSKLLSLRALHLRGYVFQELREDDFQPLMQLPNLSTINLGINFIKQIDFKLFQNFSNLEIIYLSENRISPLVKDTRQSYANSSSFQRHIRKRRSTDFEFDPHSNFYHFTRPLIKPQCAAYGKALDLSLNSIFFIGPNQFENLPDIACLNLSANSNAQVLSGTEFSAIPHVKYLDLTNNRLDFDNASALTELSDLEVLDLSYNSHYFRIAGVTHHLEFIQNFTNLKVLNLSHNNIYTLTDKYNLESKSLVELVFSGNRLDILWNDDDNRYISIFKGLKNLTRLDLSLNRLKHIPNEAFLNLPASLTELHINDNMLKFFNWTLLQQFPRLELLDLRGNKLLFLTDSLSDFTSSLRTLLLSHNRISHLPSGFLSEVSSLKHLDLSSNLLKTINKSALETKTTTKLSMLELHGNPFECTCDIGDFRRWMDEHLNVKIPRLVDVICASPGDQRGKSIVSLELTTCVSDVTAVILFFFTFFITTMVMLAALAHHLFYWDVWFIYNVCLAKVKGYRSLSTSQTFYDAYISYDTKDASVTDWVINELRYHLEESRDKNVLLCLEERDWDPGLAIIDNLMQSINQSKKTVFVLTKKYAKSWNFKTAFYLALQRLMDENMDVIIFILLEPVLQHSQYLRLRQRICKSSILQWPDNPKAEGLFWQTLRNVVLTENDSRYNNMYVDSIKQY

[4] = target: T1, Toll-like receptor 7 (Homo sapiens); assay: Agonist activity at TLR7 in human PBMC assessed as suppression of HCV replicon replication in human HuH7 luc/neo cells harboring RNA encoding bicistronic expression construct comprising wild type HCV type 1b NS3-NS5B regions exposed to conditioned media from compound treated PBMCs after 24 hrs by luciferase reporter gene assay; format: cell-based
How it was run: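 Human PBMCs were incubated with compound. Their medium was then transferred onto an HCV replicon system, so the antiviral read-out reflects interferon and cytokines the PBMCs induced. Values are reported as lowest effective concentration (LEC), averaged when determined in two or more independent experiments.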

[5] = target: Voltage-gated inwardly rectifying potassium channel KCNH2 (Homo sapiens, UniProt Q12809); assay: Inhibition of radioligand binding to human ERG expressed in HEK293 cell membranes by scintillation counting method
[6] = Metabolic stability in human liver microsomes assessed as compound metabolized at 1 uM after 15 mins; format: ADME, microsome; settings: read-out: Drug metabolism
How it was run: (§1)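 Mouse (M) or human (H) liver microsomes incubated with compound at 1 μM; percent metabolized after 15 min.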

[7] = Metabolic stability in mouse liver microsomes assessed as compound metabolized at 1 uM after 15 mins; format: ADME, microsome; settings: read-out: Drug metabolism; how it was run: as §1
HepG2 = assay: Cytotoxicity against human HepG2 cells; format: cell-based

Voltage-gated inwardly rectifying potassium channel KCNH2, sequence (Q12809 whole entry): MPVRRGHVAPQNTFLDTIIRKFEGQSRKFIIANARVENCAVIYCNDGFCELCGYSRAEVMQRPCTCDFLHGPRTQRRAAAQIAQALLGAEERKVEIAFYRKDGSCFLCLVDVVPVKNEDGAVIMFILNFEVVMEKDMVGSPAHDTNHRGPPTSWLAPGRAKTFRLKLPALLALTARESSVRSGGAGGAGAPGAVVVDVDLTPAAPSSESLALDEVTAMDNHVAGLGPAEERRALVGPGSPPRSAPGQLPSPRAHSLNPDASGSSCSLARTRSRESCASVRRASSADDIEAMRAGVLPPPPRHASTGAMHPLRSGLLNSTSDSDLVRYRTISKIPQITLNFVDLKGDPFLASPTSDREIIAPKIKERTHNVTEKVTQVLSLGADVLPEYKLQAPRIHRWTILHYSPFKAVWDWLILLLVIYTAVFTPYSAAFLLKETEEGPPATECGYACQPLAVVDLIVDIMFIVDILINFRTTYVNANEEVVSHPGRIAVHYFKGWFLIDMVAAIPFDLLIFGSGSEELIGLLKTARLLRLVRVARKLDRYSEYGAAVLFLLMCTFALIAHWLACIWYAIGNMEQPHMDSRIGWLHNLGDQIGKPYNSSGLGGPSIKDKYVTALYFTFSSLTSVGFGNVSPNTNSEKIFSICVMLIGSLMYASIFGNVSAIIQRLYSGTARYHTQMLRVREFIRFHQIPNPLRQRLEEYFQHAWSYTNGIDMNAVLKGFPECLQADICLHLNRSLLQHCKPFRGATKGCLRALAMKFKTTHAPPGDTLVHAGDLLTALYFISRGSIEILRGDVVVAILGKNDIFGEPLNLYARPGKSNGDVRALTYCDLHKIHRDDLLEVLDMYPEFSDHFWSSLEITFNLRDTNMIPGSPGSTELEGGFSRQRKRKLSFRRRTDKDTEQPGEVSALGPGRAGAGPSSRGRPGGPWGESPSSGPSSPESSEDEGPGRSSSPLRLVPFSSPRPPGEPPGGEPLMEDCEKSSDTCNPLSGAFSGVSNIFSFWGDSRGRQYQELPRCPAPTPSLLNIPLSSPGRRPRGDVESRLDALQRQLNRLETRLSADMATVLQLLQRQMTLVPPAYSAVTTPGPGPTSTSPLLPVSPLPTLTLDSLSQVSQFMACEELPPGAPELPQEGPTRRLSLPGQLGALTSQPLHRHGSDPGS

Row | Structure (SMILES) | MEC [1] [µM] | CC50 at 6 h [2] [µM] | MEC [3] [µM] | MEC [4] [µM] | IC50 [5] [µM] | metabolised at 0.25 h, 1 µM [6] [%] | metabolised at 0.25 h, 1 µM [7] [%] | EC20 (HepG2) [µM]
1 | CC[C@H](C)[C@@H](CO)Nc1nc(N)nc2ccccc12 | 1.34 | > 24 | 0.08 | 0.14 |  |  |  | 
2 | CCCC[C@@H](CCO)Nc1nc(N)nc2ccc(F)cc12 | 1.59 | > 24 | 0.42 | 0.37 | 5.8 | 33 | 63 | 
3 | CC[C@@H](CO)Nc1nc(N)nc2ccccc12 | 3.9 | > 24 | 0.19 | 2.3 |  |  |  | 
4 | CCCC[C@@H](CCO)Nc1nc(N)nc2ccccc12 | 0.08 | > 24 | 0.08 | 0.02 | 2.7 | 45 | 82 | 
5 | CCC[C@@H](CCO)Nc1nc(N)nc2cc(F)ccc12 | 0.11 | > 24 | 0.04 | 4.8 | 9.1 | 13 | 100 | 
6 | CCCC[C@@H](CCO)Nc1nc(N)nc2cc(C)ccc12 | 0.03 | > 24 | 0.06 | 0.02 | 1.8 | 70 | 98 | 
7 | CC(C)C[C@@H](CO)Nc1nc(N)nc2ccccc12 | 3.18 | > 24 | 0.45 | 0.71 |  |  |  | 
8 | CCCC[C@@H](CCO)Nc1nc(N)nc2cccc(F)c12 | 0.34 | > 24 | 0.1 | 0.06 | > 10 | 87 | 25 | 13.2
9 | CCCC[C@@H](CCO)Nc1nc(N)nc2cc(OC)ccc12 | 0.16 | > 24 | 0.16 | 0.04 |  | 37 | 80 | 
10 | CCCC[C@@H](CCO)Nc1nc(N)nc2cc(F)ccc12 | 0.04 | > 24 | 0.03 | 0.04 |  | 39 | 91 | 
11 | CCCC[C@@H](CCO)Nc1nc(N)nc2cccc(C)c12 | 0.14 | > 24 | 0.06 | 0.02 | 0.6 | 67 | 82 | 
12 | CCCCNc1nc(N)nc2ccccc12 | 0.16 | > 24 | 0.06 | 0.03 |  |  |  | 
13 | CCC[C@@H](CCO)Nc1nc(N)nc2ccc(OC)cc12 | 11.8 | > 24 | 2.97 |  |  |  |  | 
14 | CCC[C@@H](CCO)Nc1nc(N)nc2ccc(F)cc12 | 1.05 | > 24 | 0.42 |  |  | 22 | 47 | 
15 | CCC[C@@H](CCO)Nc1nc(N)nc2cccc(C)c12 | 0.22 | > 24 | 0.14 |  | 5.5 | 44 | 88 | 
16 | CCCC[C@@H](CCO)Nc1nc(N)nc2ccc(C)cc12 | 0.44 | > 24 | 0.25 | 0.14 | 5.4 | 24 | 99 | 
17 | CCCC[C@H](CO)Nc1nc(N)nc2ccccc12 | 22.5 | > 24 | 0.05 | 0.16 |  |  |  | 
18 | CC(C)C[C@@H](CCO)Nc1nc(N)nc2ccccc12 | 1.83 | > 24 | 0.69 | 0.55 |  |  |  | 
19 | CCC[C@@H](CCO)Nc1nc(N)nc2cc(C)ccc12 | 0.06 | > 24 | 0.05 | 0.39 | 8.1 | 44 | 87 | 
20 | CCC[C@@H](CCO)Nc1nc(N)nc2ccccc12 | 0.2 | > 24 | 0.11 | 0.38 | 6.8 | 23 | 72 | 
21 | CCCC[C@@H](CCO)Nc1nc(N)nc2c(F)cccc12 | 0.11 | > 24 | 0.16 | 0.05 | 4.47 | 76 | 98 | 
22 | CCC[C@H](CO)Nc1nc(N)nc2ccccc12 | > 25 | > 24 | 0.57 | 2.36 |  |  |  | 
23 | CCC[C@@H](CO)Nc1nc(N)nc2ccccc12 | 0.46 | > 24 | 0.01 | 0.04 |  |  |  | 
24 | CCCC[C@@H](CO)Nc1nc(N)nc2ccccc12 | 0.24 | > 24 | 0.02 | 0.04 |  |  |  | 
25 | CCC[C@@H](CCO)Nc1nc(N)nc2ccc(C)cc12 | 0.54 | > 24 | 0.45 | 0.39 | 7.2 | 21 | 97 | 
26 | CCC[C@@H](CCO)Nc1nc(N)nc2cccc(F)c12 | 0.22 | > 24 | 0.02 |  | 8.9 | 62 | 47 | 
27 | CCCC[C@@H](CCO)Nc1nc(N)nc2ccc(OC)cc12 | 1.85 | > 24 | 2.81 | 0.88 | 6 | 25 | 97 | 
